This is an account of results in ChEMBL document CHEMBL1275331, “Discovery of a novel 5-HT(3) antagonist/5-HT(1A) agonist 3-amino-5,6,7,8-tetrahydro-2-{4-[4-(quinolin-2-yl)piperazin-1-yl]butyl}quinazolin-4(3H)-one (TZB-30878) as an orally bioavailable agent for irritable bowel syndrome” (J Med Chem, 2010).

Data set [1] concerns the target T1, 5-hydroxytryptamine receptor 1A (Homo sapiens) (UniProt P08908).
T1 sequence (whole entry): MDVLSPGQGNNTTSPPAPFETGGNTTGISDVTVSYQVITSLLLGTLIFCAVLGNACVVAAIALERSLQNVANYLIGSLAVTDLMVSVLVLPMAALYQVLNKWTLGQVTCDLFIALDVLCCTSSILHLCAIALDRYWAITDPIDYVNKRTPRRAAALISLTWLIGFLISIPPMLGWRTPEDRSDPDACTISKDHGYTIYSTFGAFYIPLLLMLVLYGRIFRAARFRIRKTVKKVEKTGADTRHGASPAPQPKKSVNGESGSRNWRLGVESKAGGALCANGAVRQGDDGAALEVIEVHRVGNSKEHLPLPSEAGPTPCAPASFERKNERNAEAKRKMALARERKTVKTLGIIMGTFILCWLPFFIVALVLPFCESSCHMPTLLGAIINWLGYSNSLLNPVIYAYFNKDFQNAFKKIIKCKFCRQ
As to the kind of experiment: Agonist activity at human cloned 5HT1A receptor expressed in CHO cells assessed as stimulation of [35S]GTPgammaS binding at 900 uL after 30 mins by liquid scintillation counting. The class given is functional, cell-based. In short, it runs like this: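 Membranes from CHO cells expressing human 5-HT1A were diluted in 20 mM HEPES/3 mM MgCl2/120 mM NaCl, pH 7.4. They were preincubated with 20 μM GDP and test drug for 20 min at 30 °C, then held on ice for 15 min. [35S]GTPγS (100 pM) was added for 30 min at 30 °C. Samples were filtered, washed with cold HEPES/MgCl2 buffer, and bound radioactivity counted; EC50 and Emax reported.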
(GTPγS is a poorly hydrolysed GTP analogue; its binding reports G protein activation.)

Data set [2] is described as follows: Drug level in Sprague-Dawley rat brain at 3 mg/kg, po after 2 hrs by HPLC analysis. The format is ADME, organism-based. Set-up: dose 3 mg/kg, route oral. To be noted: read-out: Drug uptake. The procedure, abridged: (§1)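 Total compound concentration was measured in brain and blood at 2, 4 and 8 h after a single oral 3 mg/kg dose. Brain/blood ratio was also derived. Values are mean ± SD of three rats.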

The nature of data set [3]: Drug level in Sprague-Dawley rat blood at 3 mg/kg, po after 2 hrs by HPLC analysis. The format is ADME, organism-based. Set-up: dose 3 mg/kg, route oral. To be noted: whole blood, read-out: Drug uptake. The procedure, abridged: as §1
Data set [4] deals with T2, Adrenergic receptor alpha-2 (Rattus norvegicus, UniProt P22086+P19328+P22909). As to the kind of experiment: Inhibition of rat alpha2 adrenergic receptor.
For data set [5], the target named is T3, 5-hydroxytryptamine receptor 3A (Homo sapiens, UniProt P46098).
T3 sequence (P46098 whole entry): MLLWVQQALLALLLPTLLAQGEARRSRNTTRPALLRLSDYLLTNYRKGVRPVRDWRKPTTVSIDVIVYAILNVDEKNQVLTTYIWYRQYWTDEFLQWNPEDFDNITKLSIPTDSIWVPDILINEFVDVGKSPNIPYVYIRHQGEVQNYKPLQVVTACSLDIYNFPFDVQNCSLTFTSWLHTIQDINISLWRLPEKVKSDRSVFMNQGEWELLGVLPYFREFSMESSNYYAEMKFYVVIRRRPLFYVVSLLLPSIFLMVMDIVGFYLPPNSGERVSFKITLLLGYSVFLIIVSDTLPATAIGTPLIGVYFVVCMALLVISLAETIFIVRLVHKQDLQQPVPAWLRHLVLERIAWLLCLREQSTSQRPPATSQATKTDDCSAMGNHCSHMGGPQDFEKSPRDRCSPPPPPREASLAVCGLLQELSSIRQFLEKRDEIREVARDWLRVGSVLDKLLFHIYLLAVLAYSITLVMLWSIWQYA
As to the kind of experiment: Binding affinity to human 5HT3 receptor. The procedure, abridged: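 HEK-293 membranes expressing human 5-HT3 were incubated with 0.5 nmol/L [3H]BRL-43694 (final) for 60 min at 25 °C. Buffer: 50 mM Tris-HCl, 5 mM MgCl2, 1 mM EDTA, pH 7.5. Compound came from 270 μmol/L DMSO stock, diluted in buffer. Filtration was through GF/B presoaked in 0.5% polyethyleneimine, with two cold Tris washes. Run in duplicate or triplicate; percent inhibition calculated.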

In data set [6] the test system is Rattus norvegicus. As to the kind of experiment: Reduction in wrap restraint stress-induced defecation in rat diarrhea-predominant irritable bowel syndrome model at 1 to 10 mg/kg, po administered 1 hr prior to induction of stress. The class given is functional, organism-based. In short, it runs like this: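 Lightly anesthetized rats had upper bodies wrapped with adhesive tape, then returned to observation cages; feces counted 1 h after wrapping. Compound or vehicle given orally 1 h before restraint; unwrapped animals as normal group. n = 8 per group, mean (SD); Wilcoxon and nonparametric Dunnett's tests.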

Data set [7] has as its target Adenosine receptor A1 (Homo sapiens, UniProt P30542). As to the kind of experiment: Displacement of [3H]DPCPX from human recombinant adenosine A1 receptor. (In general: Loss of bound radioactivity is the signal in a displacement assay; it reports binding, not function.)
For data set [8], the target named is Adrenergic receptor alpha-1 (Rattus norvegicus, UniProt P15823+P23944+P43140). As to the kind of experiment: Displacement of [3H]prazosin from rat cerebral cortex alpha1 adrenergic receptor. The format is tissue-based.
Data set [9] deals with T2, Adrenergic receptor alpha-2. The data set can be described thus: Displacement of [3H]RX821002 from rat cerebral cortex alpha2 adrenergic receptor. The format is tissue-based.
A short description of data set [10]: Displacement of [3H]GABA from rat cerebral cortex GABA(A) receptor. The format is tissue-based.
Data set [11] has as its target Histamine H2 receptor (Homo sapiens, UniProt P25021). The data set can be described thus: Displacement of [125I]APT from human recombinant histamine H2 receptor.
For data set [12], the target named is Muscarinic acetylcholine receptor M2 (Homo sapiens, UniProt P08172). As to the kind of experiment: Displacement of [3H]AF-DX384 from human recombinant muscarinic M2 receptor.
Data set [13] has as its target Muscarinic acetylcholine receptor M3 (Homo sapiens, UniProt P20309). The data set can be described thus: Displacement of [3H]4-DAMP from human recombinant muscarinic M3 receptor.
Data set [14] addresses 5-hydroxytryptamine receptor 7 (Homo sapiens, UniProt P34969). As to the kind of experiment: Displacement of [3H]LSD from human recombinant 5HT7 receptor.

One may read the Emax as the greatest response seen or fitted, relative to the assay's reference. The term Ki denotes the equilibrium dissociation constant of an inhibitor or competing ligand from its target.

Active and inactive are the calls of the source. No cut-off for these calls is given here.

Sequence of Histamine H2 receptor (P25021 whole entry): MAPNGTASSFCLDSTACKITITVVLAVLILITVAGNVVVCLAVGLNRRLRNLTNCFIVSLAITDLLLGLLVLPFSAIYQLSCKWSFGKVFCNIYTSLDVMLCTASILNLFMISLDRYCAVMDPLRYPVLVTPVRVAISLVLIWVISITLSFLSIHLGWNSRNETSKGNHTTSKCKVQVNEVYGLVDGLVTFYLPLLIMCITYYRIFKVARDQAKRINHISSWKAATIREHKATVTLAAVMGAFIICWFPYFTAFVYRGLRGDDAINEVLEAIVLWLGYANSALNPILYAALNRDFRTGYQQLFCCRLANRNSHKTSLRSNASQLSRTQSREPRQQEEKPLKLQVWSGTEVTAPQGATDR
Sequence of 5-hydroxytryptamine receptor 7 (P34969 whole entry): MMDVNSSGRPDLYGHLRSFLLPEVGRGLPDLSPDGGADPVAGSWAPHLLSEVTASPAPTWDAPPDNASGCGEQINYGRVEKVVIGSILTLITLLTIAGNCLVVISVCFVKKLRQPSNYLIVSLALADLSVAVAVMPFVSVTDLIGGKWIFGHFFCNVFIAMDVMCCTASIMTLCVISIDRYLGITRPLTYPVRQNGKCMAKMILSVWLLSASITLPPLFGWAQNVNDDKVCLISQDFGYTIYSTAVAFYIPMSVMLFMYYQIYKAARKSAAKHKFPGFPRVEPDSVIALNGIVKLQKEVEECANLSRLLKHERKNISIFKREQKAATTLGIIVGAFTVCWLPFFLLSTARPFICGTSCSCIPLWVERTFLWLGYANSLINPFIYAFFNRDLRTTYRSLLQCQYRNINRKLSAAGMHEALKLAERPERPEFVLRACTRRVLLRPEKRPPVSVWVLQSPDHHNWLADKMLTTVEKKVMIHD
Sequence of Muscarinic acetylcholine receptor M2 (P08172 whole entry): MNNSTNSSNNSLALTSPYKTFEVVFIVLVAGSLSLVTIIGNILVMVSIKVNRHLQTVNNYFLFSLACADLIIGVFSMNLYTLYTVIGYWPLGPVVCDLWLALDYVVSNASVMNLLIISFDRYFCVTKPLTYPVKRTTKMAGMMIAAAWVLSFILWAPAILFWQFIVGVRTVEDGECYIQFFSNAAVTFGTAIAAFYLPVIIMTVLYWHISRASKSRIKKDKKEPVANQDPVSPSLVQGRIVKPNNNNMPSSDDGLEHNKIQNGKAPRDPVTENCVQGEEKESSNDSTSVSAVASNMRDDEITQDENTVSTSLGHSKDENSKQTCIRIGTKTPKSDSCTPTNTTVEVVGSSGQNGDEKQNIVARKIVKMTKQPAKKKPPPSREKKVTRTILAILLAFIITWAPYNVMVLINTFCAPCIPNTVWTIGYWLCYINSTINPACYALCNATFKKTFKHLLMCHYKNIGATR
Sequence of Muscarinic acetylcholine receptor M3 (P20309 whole entry): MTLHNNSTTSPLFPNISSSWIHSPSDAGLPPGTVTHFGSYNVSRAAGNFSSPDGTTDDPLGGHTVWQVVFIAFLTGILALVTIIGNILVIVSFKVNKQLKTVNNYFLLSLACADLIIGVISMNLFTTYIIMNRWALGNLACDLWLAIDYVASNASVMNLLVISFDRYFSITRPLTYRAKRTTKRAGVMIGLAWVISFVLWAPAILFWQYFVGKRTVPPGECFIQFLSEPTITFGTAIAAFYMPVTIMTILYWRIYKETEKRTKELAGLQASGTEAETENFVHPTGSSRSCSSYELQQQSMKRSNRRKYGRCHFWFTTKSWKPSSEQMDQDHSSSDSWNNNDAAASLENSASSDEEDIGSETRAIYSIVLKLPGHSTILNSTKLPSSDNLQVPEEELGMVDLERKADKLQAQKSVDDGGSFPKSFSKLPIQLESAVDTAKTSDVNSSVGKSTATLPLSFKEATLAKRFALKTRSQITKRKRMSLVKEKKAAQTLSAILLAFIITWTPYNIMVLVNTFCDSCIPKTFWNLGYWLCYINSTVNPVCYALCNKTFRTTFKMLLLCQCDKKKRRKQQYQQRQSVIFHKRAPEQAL
Sequence of Adenosine receptor A1 (P30542 whole entry): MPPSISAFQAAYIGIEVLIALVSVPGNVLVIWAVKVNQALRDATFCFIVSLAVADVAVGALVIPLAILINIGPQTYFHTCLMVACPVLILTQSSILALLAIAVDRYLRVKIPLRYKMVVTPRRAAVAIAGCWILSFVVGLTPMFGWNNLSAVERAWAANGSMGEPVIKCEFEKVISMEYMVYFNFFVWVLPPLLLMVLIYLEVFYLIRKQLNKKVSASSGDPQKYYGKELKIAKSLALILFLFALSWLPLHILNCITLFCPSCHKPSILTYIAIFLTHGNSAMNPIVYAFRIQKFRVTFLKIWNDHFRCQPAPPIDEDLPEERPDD

For `Nn1c(CCCCN2CCN(c3ccc4ccccc4n3)CC2)nc2c(c1=O)CCCC2`, the Emax in [1] was 99.8%. In addition, the concentration at 2 h in [2] worked out at 160 nM; in data set [3], 66.5 nM. The IC50 in data set [4] is > 100 nM; in [7] it was > 1000 nM; in data set [8], 1 ×10⁻⁶ mol/L; in data set [9], > 1 ×10⁻⁶ mol/L; in data set [10], > 1000 nM; in data set [11], > 1000 nM. Further, the IC50 was > 1000 nM in [12], > 1000 nM in data set [13] and 1000 nM in data set [14]. In data set [5], this compound displayed a Ki of 4.72 nM. The inhibition entry in data set [6] is “Active”.
